Active and inactive are the calls of the source. The rule behind the calls is not given here.
Experiments:
Quadruplex DNA [1] = assay: Binding affinity to 5'-Biotinylated-AR1 G-quadruplex oligonucleotide (unknown origin) by SPR analysis; assay type: nucleic-acid assay
Summary of the method: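 SPR on streptavidin chip; 5′-biotinylated oligo folded by heating 95 °C 5 min in 10 mM lithium cacodylate, 150 mM KCl, then immobilized at 30 nM to about 600 RU; empty reference cell. Compound 0.7−400 nM in HEPES-KCl (pH 7.4, 0.15 M KCl, 3 mM EDTA) at 40 °C, 40 μL/min, 260 s contact, 600 s dissociation; glycine pH 2.0 regeneration; steady-state affinity fit; at least two independent runs.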

PNT1A = assay: Cytotoxicity against human PNT1A cells assessed as reduction in cell viability after 48 hrs by MTS assay; assay type: cell-based
Summary of the method: (§1)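 Cells kept in RPMI-1640 with 10% fetal calf serum, 37 °C, 5% CO2. Seeded, after 24 h treated with 0.0001, 0.001, 0.01, 0.1, 1 and 10 μM compound (DMSO stocks freshly diluted in medium) for 48 h. MTS added 4 h, absorbance 490 nm; IC50 from curves of % viability inhibition versus DMSO-treated cells against log concentration.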

LNCaP = assay: Cytotoxicity against human LNCAP cells expressing androgen receptor T877A point mutant assessed as reduction in cell viability after 48 hrs by MTS assay; assay type: functional, cell-based; summary of the method: as §1
[2] = Drug uptake in human 22Rv1 cells expressing full length androgen receptor H875Y point mutant at 160 nM after 24 hrs by DAPI staining-based fluorescence microscopic analysis; assay type: ADME, cell-based; conditions: cwr22r, 0.16 µM
Quadruplex DNA [3] = assay: Stabilization of AR G-quadruplex oligonucleotide in human LNCAP cells assessed as reduction in AR-FL protein level by immunoblotting assay; assay type: cell-based
Summary of the method: (§2)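 Lysate proteins immunoblotted. Vinculin or β-actin used as loading control, peroxidase-linked secondary antibodies, ECL chemiluminescent detection, autoradiography, densitometric scan. Untreated cells received DMSO.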

Quadruplex DNA [4] = assay: Stabilization of AR G-quadruplex oligonucleotide in human 22Rv1 cells assessed as down-regulation of KLK3 mRNA expression at IC50 after 6 to 72 hrs by RT-PCR analysis; assay type: cell-based
Summary of the method: (§3)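 Transcripts quantified by TaqMan real-time PCR with RNaseP as normalizer; relative quantity versus untreated cells by the 2−ΔΔCt method. Panel genes measured with a 92-gene cancer-mechanism TaqMan array.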

Quadruplex DNA [5] = assay: Stabilization of AR G-quadruplex oligonucleotide in human 22Rv1 cells assessed as reduction in AR-FL protein level by immunoblotting assay; assay type: cell-based
[6] = Stabilization of AGTGAGAGTGAGAGAGAGAGTGAGAGTGAGAGTGA/TCACTCTCACTCTCACTCTCTCTCTCACTCTCACT dsDNA (unknown origin) assessed as change in melting temperature at 16 uM after 16 hrs in presence of 100 mM K+ by CD spectra analysis
Summary of the method: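 CD: oligos at 4 μM final in 10 mM lithium cacodylate pH 7.4, 100 mM KCl, annealed 95 °C 5 min then 4 h room temperature; duplex from equimolar strands. Ligand 16 μM final, 16 h room temperature. Spectra 230−320 nm, 5 mm cell, two scans averaged at 20 °C, buffer-subtracted; melting from spectra 20−90 °C in 5 °C steps.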

Quadruplex DNA [7] = assay: (§4) Stabilization of AR1 template G-quadruplex DNA (unknown origin) assessed as inhibition of polymerase progression at G4 site by measuring reduction in full length amplified product using GGCAAAAAGCAGCTGCTTATATGCAG as primer at 12.5 to 200 nM after 30 mins in presence of 5'-end labeled [gamma32P]ATP by phosphorimaging based taq polymerase stop assay; assay type: nucleic-acid assay
Summary of the method: (§5)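 Primer 5′-labeled with [γ-32P]ATP by T4 polynucleotide kinase, 37 °C, 30 min. Labeled primer (72 nM final) annealed to template (36 nM final) in 10 mM lithium cacodylate pH 7.4, with or without 10 mM KCl, by heating at 95 °C for 5 min then slow cooling.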

[8] = as §4, with “TTTTTAGTGAGAGTGAGAGAGAGAGTGAGAGTGAGAGTGATTTTTCTGCATATAAGCAGCTGCTTTTTGCC” for “AR1 template G-quadruplex”; summary of the method: as §5
Quadruplex DNA [9] = assay: Stabilization of AR G-quadruplex oligonucleotide in human 22Rv1 cells assessed as down-regulation of ITGB3 mRNA expression at IC50 after 48 hrs by RT-PCR analysis; assay type: cell-based; summary of the method: as §3
Quadruplex DNA [10] = assay: Stabilization of AR G-quadruplex oligonucleotide in human PC3 cells assessed as down-regulation of ITGB3 mRNA expression at IC50 after 48 hrs by RT-PCR analysis; assay type: cell-based
Summary of the method: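 PC-3 cells (RPMI-1640, 10% fetal calf serum) exposed at an equitoxic concentration. Expression of 92 cancer-mechanism genes measured on TaqMan Arrays. Change versus untreated cells computed by 2−ΔΔCt, with RNaseP as normalizer.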

Quadruplex DNA [11] = assay: Stabilization of AR G-quadruplex oligonucleotide in human 22Rv1 cells assessed as inhibition of telomerase activity at IC50 after 48 hrs by TRAP assay; assay type: cell-based
CWR22R [12] = assay: Synergistic cytotoxicity against human 22Rv1 cells expressing full length androgen receptor H875Y point mutant assessed as reduction in cell viability at 0.001 to 0.1 uM after 72 hrs in presence of Enzalutamide by MTS assay based CI-Fa plot analysis; assay type: functional
Summary of the method: (§6)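 Cells in RPMI-1640 with 10% fetal calf serum were exposed to ligand (0.001−0.1 μM) plus enzalutamide (0.5−50 μM) at a fixed ratio, five concentrations, for 72 h at 37 °C, 5% CO2. Viability read by MTS absorbance at 490 nm after 4 h. Combination index computed at ED50 and ED75 by the Chou–Talalay method.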

Quadruplex DNA [13] = assay: Stabilization of AR G-quadruplex oligonucleotide in human 22Rv1 cells assessed as reduction in AKT1 phosphorylation at S473 residues at IC50 after 48 hrs by Western immunoblot assay; assay type: cell-based
Quadruplex DNA [14] = assay: Stabilization of AR G-quadruplex oligonucleotide in human 22Rv1 cells assessed as reduction in cyclin D1 protein level at IC50 after 48 hrs by Western immunoblot assay; assay type: cell-based
CWR22R [15] = assay: Effect on JUN mRNA expression in human 22Rv1 cells at IC50 after 48 hrs by RT-PCR analysis; assay type: functional, cell-based; summary of the method: as §3
PC-3 = assay: Effect on JUN mRNA expression in human PC3 cells at IC50 after 48 hrs by RT-PCR analysis; assay type: functional, cell-based; summary of the method: as §3
DU-145 = assay: Effect on c-MYC mRNA expression in human DU145 cells at IC50 after 48 hrs by RT-PCR analysis; assay type: functional, cell-based; summary of the method: as §3
Quadruplex DNA [16] = assay: Stabilization of AR G-quadruplex oligonucleotide in human LNCAP cells assessed as reduction in PSA protein level by immunoblotting assay; assay type: cell-based; summary of the method: as §2
CWR22R [17] = assay: Synergistic cytotoxicity against human 22Rv1 cells expressing full length androgen receptor H875Y point mutant assessed as combination index for reduction in cell viability measured at ED75 Enzalutamide at 0.001 to 0.1 uM after 72 hrs by MTS assay based Chou and Talay's plot analysis; assay type: functional; summary of the method: as §6
Quadruplex DNA [18] = assay: Stabilization of AR G-quadruplex oligonucleotide in human 22Rv1 cells assessed as up-regulation of BAX mRNA expression at IC50 after 48 hrs by RT-PCR analysis; assay type: cell-based; summary of the method: as §3

Kd (Quadruplex DNA [1]): 17.9 nM | Drug uptake [2]: Active | ΔTm [6]: 2.7 °C | inhibition (Quadruplex DNA [7]): Active | inhibition [8]: inactive
Compound: CN(C)CCCn1c(=O)c2ccc3c(=O)n(CCCN(C)C)c(=O)c4c5[nH]c6ccccc6[nH]c5c(c1=O)c2c34.Cl.Cl
IC50 (PNT1A): 280 nM | IC50 (LNCaP): 140 nM | Activity (Quadruplex DNA [3]): Active | Activity (Quadruplex DNA [4]): Active | Activity (Quadruplex DNA [5]): Active | Activity (Quadruplex DNA [9]): Active | Activity (Quadruplex DNA [10]): Active | inhibition (Quadruplex DNA [11]): Active | CI (CWR22R [12]): <0.5 | Activity (Quadruplex DNA [13]): Active | Activity (Quadruplex DNA [14]): Active | Activity (CWR22R [15]): inactive | Activity (PC-3): inactive | Activity (DU-145): inactive | Activity (Quadruplex DNA [16]): Active | CI (CWR22R [17]): <1 | Activity (Quadruplex DNA [18]): Active
